Compounds with a hit are over-represented: about 2.6% of the library has one in this group of screens.
Vif imaging: HIV Vif self-association inhibitors, primary screen, imaging, HEK293T, single point; 340,000 compounds, 0.35% hits; HEK293T cells, Vif self-association by quenched fluorescence, 24 h; inhibition, % at 7.49 µM; in the data active means inhibition above about 50%, passing the limit was not always enough
rRNA inh HTS: reduced GFP signal of wild-type E. coli, primary screen, bacterial rRNA inhibitor project, GFP/RFP fluorescence, OD600, single point; E. coli WT GFP vs humanized-ribosome RFP mutants, 24 h; stronger effect = lower value; DMSO median 0, no signal -100; GFP signal change (wild-type ribosome), % (concentration not given with the values); 350,000 compounds, 1.6% hits;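 active means significant combined selectivity score with lowered wild-type GFP, culture density cut under 30%, mutant RFP and density less affected; inactive means any of these conditions unmet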
S100A4 MyoIIA: inhibitors of S100A4-myosin IIA peptide binding, primary screen, biochemical, fluorescence polarization, TAMRA-MyoIIA peptide | inhibition, % at 10.7 µM | 360,000 compounds, 0.14% hits;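 active means mean inhibition of at least 70% across replicates, with every replicate also reaching that level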
Target sequence (P26447 whole entry, looked up): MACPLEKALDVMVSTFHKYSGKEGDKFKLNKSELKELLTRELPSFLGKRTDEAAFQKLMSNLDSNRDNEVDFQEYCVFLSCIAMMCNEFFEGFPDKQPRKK
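Compound dosing: one dose per compound; test system: human S100A4 monomer with TAMRA-labelled myosin IIA peptide; probe or stimulus: TAMRA-labelled myosin IIA heavy-chain peptide probe, 5 nM; medium: HEPES buffer with Ca2+, pH 7.2; schedule: 5 min incubation before reading; benchmarks: neutral control DMSO, positive control TFP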
miR122 inh: miR-122 Renilla sensor signal increase in Huh7, primary screen, miR-122 inhibitor project, cell-based, single point, plate reader. Huh7 miR-122 Renilla luciferase sensor, 48 h; neutral wells = 0, positive control = 100. activation (reporter increase), % at 12.5 µM. 340,000 compounds, 0.3% hits. AID 602342, 2012;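 active means mean replicate activation score at least 90 and every replicate individually at or above 90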;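 further: higher luciferase means less miR-122 activity so hits act as miR-122 inhibitors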
Env fusion inh: inhibitors of HIV-1 Env-driven cell-cell fusion, primary screen, HeLa-JRFL effector, CEM21 target cells, luciferase. inhibition, % at 12.3 µM. 360,000 compounds, 1.1% hits. AID 651610, 2012;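 active means mean replicate inhibition score of at least 50 and every replicate individually at or above 50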;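 further: 0% = plate neutral controls and 100% = maraviroc near 300 nM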
FN deposit inh: inhibitors of fibronectin matrix deposition, primary screen, AH1F cells, Alexa488-fibronectin fluorescence, plate reader. 350,000 compounds, 0.086% hits. AH1F fibroblasts, overnight. inhibition, % at 12.6 µM;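 active means mean inhibition across replicates of 30% or more, regardless of how many single replicates reach that level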;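 further: positive control wells lacked labelled fibronectin entirely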
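Measured by – fluorescence 485/525 nm · System – AH1F fibroblast monolayer, labelled fibronectin deposition · Amount – 10000 cells per well · Buffer or medium – serum-reduced DMEM (2% serum) · Doses – single dose, pinned · Also added – fluorescent fibronectin at 24 nM final · Schedule – 1 h cell attachment, overnight exposure to compound and label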
* hit, by the source's call; ? = inconclusive; nt = no result given; [ ] = another dose, or the depositor's remark.

SMILES | Vif imaging | rRNA inh HTS | S100A4 MyoIIA | miR122 inh | Env fusion inh | FN deposit inh
CCOc1ccc(NS(=O)(=O)c2ccc(C(=O)N3CCCCC3)cc2)cc1 | -35 | -6 | -6 | -5 | 43 | 8
CCc1cccc(NC(=O)CN(c2ccc(C)cc2)S(=O)(=O)c2c(C)noc2C)c1 | -2 | -31* | 10 | nt | 9 | 9
Clc1cccc(CN2CCN(Cc3nc(CCc4ccccc4)no3)CC2)c1 | -2 | -32* | -4 | -8 | 7 | -10
CC(C)NC(=O)Nc1ccc2c(c1)C(=O)N([C@H](C)CO)C[C@H](C)[C@@H](CN(C)C(=O)c1ccccc1)OCCCC[C@@H](C)O2 | nt | 1 | -10 | -3[16.7 µM] | 24[16.7 µM] | nt
c1ccc(N=NC2=NN(c3ccccc3)CS2)cc1 | 1 | -30* | -3 | nt | -39 | 2
O=C(C1CCCCC1)N1CCN(c2ccnc3cc(Cl)ccc23)CC1 | -17 | nt | -6 | nt | 57* | -3
COc1ccc(C(=O)NC(=S)NC(C)c2ccccc2)cc1 (stereo not given) | 0 | -32* | 2 | 2 | -21 | -13
Nc1[nH]c(C(=O)c2ccccc2)c(-c2ccccc2Br)c1C(=O)c1ccccc1 | nt | -41* | -2 | nt | 8 | -15
O=C(Nc1cccc2ccccc12)/C(=C/c1ccc([N+](=O)[O-])cc1)NC(=O)c1ccccc1 | -13 | nt | nt | 238* | -177 | 0
CO[C@H]1CN(C)C(=O)c2ccc(NS(=O)(=O)c3cn(C)cn3)cc2OC[C@@H](C)N(CC2CC2)C[C@@H]1C | nt | 2 | -4 | nt | nt | 4
Cc1ccc(CSc2nnc([C@@H]3CCCN3)o2)cc1 | 5 | nt | nt | -3 | -15 | 1
CCOC(=O)C1=C[C@@H](C2CCCC2)N(S(=O)(=O)c2ccc([N+](=O)[O-])cc2)[C@H]1c1ccccc1 | nt | 5 | 5 | 19 | 55* | -15
O=C(C[C@H]1C=C[C@@H](NC(=O)C2CCC2)[C@H](CO)O1)NCc1ccccc1Cl | nt | -4 | 1 | nt | 2[16.7 µM] | 5
C[C@@H]1CN([C@@H](C)CO)C(=O)Cc2cc(NC(=O)Nc3ccc(C(F)(F)F)cc3)ccc2O[C@@H]1CN(C)Cc1ccc(C(=O)Nc2ccccc2N)cc1 | nt | 0 | 0 | -7[16.7 µM] | -33[16.7 µM] | nt
CC1(C(=O)NS(=O)(=O)c2cccc(F)c2)CCN1C(=O)C1(c2ccc(Cl)cc2)CCC1 (stereo not given) | 11 | -16* | -4 | 4 | -4 | -9
O=C1N[C@@H](Cc2ccccc2)COCc2cnnn2CC[C@H]1Cc1cccc(F)c1 | nt | 5 | nt | nt | nt | 1
Cc1cccc(NC(=O)Nc2ccc(Cl)c(Cl)c2)n1 | -7 | -26* | 3 | 0 | -62 | -16
COc1cccc(C(=O)Nc2ccccc2)c1 | -2 | nt | nt | -6 | -122 | nt
COc1cc(-c2cccc([C@H]3[C@@H]4C=CC[C@@H](C)[C@@H]4C(=O)N3Cc3ccccc3)c2)cc(OC)c1OC | -4 | 0 | -1 | -4 | 47* | nt
O=C(c1ccccc1F)N1C[C@@H]2[C@H](c3ccccc31)[C@@H](CO)N2C(=O)c1cccnc1 | nt | 2 | -33 | -8[16.7 µM] | nt | nt
CCCC#Cc1ccc([C@@H]2[C@@H](CO)N3C(=O)CN(C(=O)c4ccncc4)C[C@H]23)cc1 | nt | -3 | -28 | nt | nt | nt
COCCNC(=S)N(Cc1cc2cc(C)ccc2n2nnnc12)C1CCCC1 | -4 | 6 | -20 | -2 | 60* | -5
O=C(C[C@@H]1C[C@@H]2c3cc(NC(=O)C4CCC4)ccc3O[C@@H]2[C@@H](CO)O1)NCc1cc(F)ccc1F | nt | -4 | -2 | -2[16.7 µM] | 11[16.7 µM] | -4
Cc1cc(S(=O)(=O)N(Cc2ccc(F)cc2)CC2CCCO2)ccc1-n1cnnn1 (stereo not given) | -1 | -21* | -1 | 88 | nt | nt
CC1=C(OC(=O)c2ccccc2)C(C)(C)C(c2ccc(Br)cc2)OC1=O (stereo not given) | 8 | nt | nt | 1 | nt | nt
SMILES | Vif imaging | rRNA inh HTS | S100A4 MyoIIA | miR122 inh | Env fusion inh | FN deposit inh
COc1ccc(S(=O)(=O)N2CCC3(CC2)OCCN3S(=O)(=O)c2cccs2)cc1 | 1 | -5 | 0 | 75 | nt | -34
OC[C@@H]1CC[C@@H]2O[C@H](CCc3ccc(C#CCc4ccccc4)cc3)[C@H](n3cc(-c4ccccc4)nn3)C[C@@H]2O1 | nt | nt | -1 | nt | nt | nt
Cn1c(NC(=O)C[n+]2cc(-c3ccc(F)cc3)n3c2CCC3)cc(=O)n(C)c1=O | 4 | nt | nt | 2 | nt | 4
CC(=O)N(C)C[C@@H]1Oc2c(NS(C)(=O)=O)cccc2C(=O)N(C)C[C@H]1C | nt | 2 | nt | nt | nt | -5
COc1cc(/C=N/N(CCO)C2=NS(=O)(=O)c3ccccc32)cc(OC)c1OC | 1 | -3 | -8 | -2 | 8 | 0
COc1ccc(Cn2c(=O)[nH]c3cc(C(=O)N4CCN(Cc5ccccc5)CC4)ccc3c2=O)cc1 | nt | nt | nt | 5 | 24* | 7
Clc1ccc(-c2nc3ccc(Cl)cn3c2Cc2cccc(Cl)c2)cc1 | nt | -13 | -3 | 1 | -31 | -7
CO[C@@H](CN(C)C(=O)C1CCOCC1)[C@@H](C)CN(C(=O)Nc1ccc(C(F)(F)F)cc1)[C@@H](C)CO | nt | -58 | 13 | nt | nt | -4
Cc1cc(C)n2cc(CSc3ccc(Cl)cc3)nc2n1 | 11 | -25* | -2 | -7 | 19 | 0
C/C(O)=C(\C#N)c1nc2ccccc2[nH]1 | 51* | nt | nt | nt | nt | nt
Cc1cccc[n+]1CC(=O)/C=C1\N(C)c2ccccc2C1(C)C | 0 | 5 | -92 | -2 | ? | nt
CC(C)(C)c1ccc(C(=O)c2cn[nH]c2-c2ccccc2O)cc1 | -4 | -22* | -7 | -8 | 17 | 2
COc1ccc(NC(=O)N[C@@H]2CC[C@@H](CCNC(=O)c3ccccc3F)O[C@@H]2CO)cc1 | nt | 0 | 14 | nt | -2[16.7 µM] | 1
CC(C)=CCC/C(C)=C/CN1C(=O)N(c2ccc(F)cc2)[C@H]2C[C@@H](c3ccccc3)[C@@H](C)[C@@H](C(=O)N3CCOCC3)C[C@H]21 | nt | 5 | 1 | nt | 76* | -3
NC(=O)NC(c1ccc(Cl)cc1)c1ccccc1Cl (stereo not given) | -5 | -35* | -2 | nt | 5 | -9
Cc1cc(C)n(-c2nc(NCCN(C)C)c3c4c(sc3n2)COC(C)(C)C4)n1 | -1 | -32* | 2 | -6 | 18 | -7
CCN(Cc1ccccc1)S(=O)(=O)c1ccc(C(=O)N(CCCN(C)C)c2nc3c(F)cccc3s2)cc1 | -1 | -48* | 23 | -5 | 0 | 5

Screening data deposited in PubChem BioAssay by Broad Institute.
